Assay results reported in ChEMBL document CHEMBL4373712, “Bioactivatable Pseudotripeptidization of Cyclic Dipeptides To Increase the Affinity toward Oligopeptide Transporter 1 for Enhanced Oral Absorption: An Application to Cyclo(l-Hyp-l-Ser) (JBP485)” (J Med Chem, 2019).
Where a SMILES comes first, the peptide text is derived from it. [ ]: non-standard residue; d: D form. Hyp = O=C(O)[C@@H]1C[C@@H](O)CN1

Experiments:
[1] = Oral bioavailability in rat; type: ADME, organism-based; conditions: in vivo
[2] = biological target: T1, Solute carrier family 15 member 1 (Rattus norvegicus, UniProt P51574); assay: Substrate activity at PEPT1 in Sprague-Dawley rat jejunum assessed as effective permeability at 5 mM measured after 15 to 120 mins by HPLC analysis; type: ADME, tissue-based; conditions: 5000 µM
T1 sequence (P51574 whole entry): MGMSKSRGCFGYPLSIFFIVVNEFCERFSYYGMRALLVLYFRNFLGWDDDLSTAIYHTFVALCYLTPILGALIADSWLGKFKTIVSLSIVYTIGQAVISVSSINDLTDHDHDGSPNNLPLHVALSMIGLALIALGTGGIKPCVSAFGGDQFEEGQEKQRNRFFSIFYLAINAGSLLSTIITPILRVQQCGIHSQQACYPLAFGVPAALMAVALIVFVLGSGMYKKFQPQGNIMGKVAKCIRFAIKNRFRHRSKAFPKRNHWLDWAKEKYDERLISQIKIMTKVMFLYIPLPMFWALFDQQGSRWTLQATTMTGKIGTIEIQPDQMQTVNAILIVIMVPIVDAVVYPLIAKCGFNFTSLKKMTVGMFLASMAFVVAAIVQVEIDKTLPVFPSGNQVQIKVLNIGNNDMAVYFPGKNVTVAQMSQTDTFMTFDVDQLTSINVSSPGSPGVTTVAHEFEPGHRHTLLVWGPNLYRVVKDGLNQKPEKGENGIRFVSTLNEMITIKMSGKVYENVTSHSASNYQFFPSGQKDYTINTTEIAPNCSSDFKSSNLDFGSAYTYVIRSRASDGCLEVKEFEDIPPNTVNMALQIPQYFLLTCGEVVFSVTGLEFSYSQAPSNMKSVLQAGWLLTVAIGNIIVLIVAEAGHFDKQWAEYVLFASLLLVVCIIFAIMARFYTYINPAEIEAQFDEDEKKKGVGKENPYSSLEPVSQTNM
How it was run: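 In situ single-pass jejunal perfusion in fasted (12 h) male SD rats anaesthetised with urethane 1.5 g/kg i.p. About 10 cm of jejunum was perfused at 0.2 mL/min with pH 6.0 HEPES buffer containing 5 mM compound. Outflow was collected 15–120 min after steady state and assayed by HPLC. Peff was calculated from outlet/inlet concentration and volume ratios and segment radius and length.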

[3] = biological target: T1, Solute carrier family 15 member 1; assay: Ratio of compound effect for substrate activity at PEPT1 in Sprague-Dawley rat jejunum assessed as effective permeability in absence of non-metabolized PEPT1 substrate Gly-Sar to compound effect for substrate activity at PEPT1 in Sprague-Dawley rat jejunum assessed as effective permeability in presence of non-metabolized PEPT1 substrate Gly-Sar; type: ADME
[4] = biological target: T2, Solute carrier family 15 member 1 (Homo sapiens, UniProt P46059); assay: Substrate activity at PEPT1 in human Caco2 cells assessed as protein-mediated drug uptake at 0.5 mM measured after 10 mins in pH 6 HBSS buffer by UPLC-MS/MS analysis; type: ADME, cell-based; conditions: caco-2, pH 6, 10 min, 500 µM
T2 sequence (P46059 whole entry): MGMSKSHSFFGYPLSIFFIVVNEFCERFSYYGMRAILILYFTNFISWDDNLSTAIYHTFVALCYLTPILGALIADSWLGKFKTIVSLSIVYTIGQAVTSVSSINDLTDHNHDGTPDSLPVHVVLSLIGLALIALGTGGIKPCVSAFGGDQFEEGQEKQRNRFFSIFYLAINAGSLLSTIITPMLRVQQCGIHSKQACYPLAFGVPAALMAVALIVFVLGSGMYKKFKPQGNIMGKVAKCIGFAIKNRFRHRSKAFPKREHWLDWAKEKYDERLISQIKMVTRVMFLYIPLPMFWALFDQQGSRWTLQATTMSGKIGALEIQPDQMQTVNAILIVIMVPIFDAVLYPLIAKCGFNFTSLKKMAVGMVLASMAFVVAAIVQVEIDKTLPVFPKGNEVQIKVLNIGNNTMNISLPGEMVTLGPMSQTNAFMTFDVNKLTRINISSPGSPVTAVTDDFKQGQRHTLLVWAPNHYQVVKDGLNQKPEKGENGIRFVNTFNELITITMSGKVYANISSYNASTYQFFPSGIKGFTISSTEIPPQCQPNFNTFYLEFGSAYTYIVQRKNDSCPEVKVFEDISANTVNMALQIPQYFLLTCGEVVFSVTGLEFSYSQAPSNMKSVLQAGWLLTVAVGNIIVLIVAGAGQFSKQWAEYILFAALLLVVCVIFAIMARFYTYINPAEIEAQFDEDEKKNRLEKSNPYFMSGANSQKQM
How it was run: (§1)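 Caco-2 cells incubated 10 min with 0.5 mM compound in HBSS at pH 6.0 or pH 7.4, washed three times in ice-cold PBS pH 7.4, homogenised. Protein by DC assay; drug by UPLC-MS/MS; n=3.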

[5] = biological target: T2, Solute carrier family 15 member 1; assay: Substrate activity at PEPT1 in human Caco2 cells assessed as protein-mediated drug uptake at 0.5 mM measured after 10 mins in pH 7.4 HBSS buffer by UPLC-MS/MS analysis; type: ADME, cell-based; conditions: caco-2, pH 7.4, 10 min, 500 µM; how it was run: as §1
[6] = biological target: T2, Solute carrier family 15 member 1; assay: Substrate activity at PEPT1 in human Caco2 cells assessed as inhibition of Gly-Sar uptake measured after 10 mins by UPLC-MS/MS analysis; type: cell-based
How it was run: (§2)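 Caco-2 cells with 0.5 mM Gly-Sar probe substrate and competitor at 0.5–50 mM. IC50 by nonlinear fitting; n=3.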

[7] = biological target: T2, Solute carrier family 15 member 1; assay: Substrate activity at PEPT1 in human Caco2 cells assessed as inhibition of Gly-Sar uptake by LC-MS/MS analysis; type: cell-based; how it was run: as §2

## O=C(O)[C@H](CO)NC(=O)[C@@H]1C[C@@H](O)CN1 (H-[Hyp]-Ser-OH)
[1]
  bioavailability: ≤ 100%
[2]
  Peff: Permeable
[3]
  Ratio: 7.3
[4]
  Drug uptake: Active
[5]
  Drug uptake: Not Active
[6]
  IC50: 1.76 mM
[7]
  Ki: 2.5 mM
